Measurements gathered from unrelated publications.
Target: Protein kinase C iota type (PRKCI, Homo sapiens, UniProt P41743)
Sequence (P41743 1-596, as in one of the studies): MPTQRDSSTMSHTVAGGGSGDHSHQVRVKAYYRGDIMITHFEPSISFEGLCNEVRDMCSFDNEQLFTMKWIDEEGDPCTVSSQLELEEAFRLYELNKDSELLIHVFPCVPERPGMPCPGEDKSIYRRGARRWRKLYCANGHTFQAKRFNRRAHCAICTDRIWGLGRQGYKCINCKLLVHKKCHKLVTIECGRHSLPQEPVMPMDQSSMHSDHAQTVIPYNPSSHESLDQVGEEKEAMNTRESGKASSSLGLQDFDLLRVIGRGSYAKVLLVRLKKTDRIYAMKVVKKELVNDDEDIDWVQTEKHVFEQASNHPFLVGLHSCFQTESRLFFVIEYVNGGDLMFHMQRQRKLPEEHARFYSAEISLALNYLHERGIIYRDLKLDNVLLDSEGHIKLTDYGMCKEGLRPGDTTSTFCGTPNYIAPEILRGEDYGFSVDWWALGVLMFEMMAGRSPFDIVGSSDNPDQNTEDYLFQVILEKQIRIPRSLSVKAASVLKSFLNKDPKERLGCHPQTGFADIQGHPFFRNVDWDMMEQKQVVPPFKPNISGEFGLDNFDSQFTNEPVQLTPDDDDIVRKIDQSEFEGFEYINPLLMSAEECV

assay	conditions	remaining binding [%]	SMILES
binding, competition with immobilised ligand	1 µM	96	COc1cnc(Nc2cccc(S(N)(=O)=O)c2)nc1N1CCN(c2ccccc2)C(=O)C1
cell-free assay, competition with immobilised ligand	1 µM	66	O=C(O)[C@H]1[C@H](Cn2nnc3ccccc3c2=O)CC[C@@H]1C(=O)c1ccc(OCCC2CCOCC2)cc1
binding, competition with immobilised ligand	1 µM	54	O=C(c1ccc(Nc2nccc(-c3cc4ccccc4s3)n2)cc1)N1CCC(N2CCCC2)CC1
binding	1 µM	100	CN(C)c1ncc(F)c(-c2cnn3ncccc23)n1
cell-free assay, competition with immobilised ligand	1 µM	96	O=C(Nc1cccnn1)N1CC(C/C=C/c2cncc(Oc3ccc(C(F)(F)F)cn3)n2)C1
binding, competition with immobilised ligand	1 µM	98	O=C(NCCCN1CCOCC1)c1ccc(Nc2ncc(Cl)c(-c3ccc(Cl)s3)n2)cc1
binding	1 µM	81	CN(C)c1nccc(-c2cnn3ncccc23)n1
binding, competition with immobilised ligand	1 µM	97	CNC(=O)[C@@H]1CC[C@@H](n2c(-c3ccc4cnccc4c3)nc3ccc(C(=O)NCc4cccc(C(N)=O)c4)cc32)C1
cell-free assay, competition with immobilised ligand	1 µM	100	CN([C@@H]1CCc2c(CC(=O)O)c3ccccc3n2C1)S(=O)(=O)c1ccc(F)cc1
binding, competition with immobilised ligand	10 µM	78	c1cncc(-c2cccc(Nc3nccc(NC4CCCCC4)n3)c2)c1
cell-free assay, competition with immobilised ligand	1 µM	86	N#Cc1ccc(Nc2ccc3[nH]c(=O)[nH]c3c2)c(Cl)c1
binding, competition with immobilised ligand	1 µM	73	O=C(NCC1CCOCC1)c1n[nH]cc1NC(=O)c1c(F)cccc1F
binding	1 µM	100	CC1CCCN1c1nccc(-c2cnn3ncccc23)n1 (centres unmarked)
cell-free assay, competition with immobilised ligand	1 µM	79	CN(C)c1ncnc(-c2ccc3nc(Nc4cc(CN5CCN(C(=O)CC(F)(F)F)CC5)ccn4)[nH]c3c2)c1Cl
binding	1 µM	100	F[C@@H]1CCN(c2nccc(-c3cnn4ncccc34)n2)C1
binding, competition with immobilised ligand	0.1 µM	82	C[C@@H](c1ccc(-n2cnc3c(N)ncnc32)cc1)N1CCc2nn(C)c(Cc3ccccc3)c2C1=O
binding	1 µM	64	C[C@@H]1CCN(c2nccc(-c3cnn4ncccc34)n2)C1
cell-free assay, competition with immobilised ligand	1 µM	98	NS(=O)(=O)c1cc(NC(=O)C2(c3ccccc3Cl)CC2)ccc1Oc1cccc(Cl)c1
binding	1 µM	37	N[C@H]1CCN(c2nccc(-c3cnn4ncccc34)n2)C1
binding, competition with immobilised ligand	1 µM	98	O=C(c1ccc(Nc2ncc(Cl)c(-c3ccc(Cl)s3)n2)cc1)N1CCC(N2CCCC2)CC1
